Tests used:
Details in all cases: stereoisomer not certain
[1] = biological target: T1, OR51I2 (Homo sapiens) (UniProt Q9H344)
T1 sequence (whole entry): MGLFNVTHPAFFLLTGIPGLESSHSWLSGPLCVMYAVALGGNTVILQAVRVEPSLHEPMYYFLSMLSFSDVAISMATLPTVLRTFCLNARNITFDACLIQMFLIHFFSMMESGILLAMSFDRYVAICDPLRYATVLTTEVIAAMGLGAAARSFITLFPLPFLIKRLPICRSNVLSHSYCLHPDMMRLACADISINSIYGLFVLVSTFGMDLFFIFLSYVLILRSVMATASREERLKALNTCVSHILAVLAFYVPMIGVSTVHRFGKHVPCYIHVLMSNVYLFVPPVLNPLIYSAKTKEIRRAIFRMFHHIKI
Method in brief: (§1)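 Whether a receptor–molecule pair is responsive (active) rests on the original authors' judgment that its measured signal was statistically different from baseline. Pairs without that judgment are non-responsive (inactive). Sources used varied assay methods, commonly transient luciferase assays in mammalian cell lines.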

[2] = biological target: T2, OR51J1 (Homo sapiens) (UniProt Q9H342)
T2 sequence (whole entry): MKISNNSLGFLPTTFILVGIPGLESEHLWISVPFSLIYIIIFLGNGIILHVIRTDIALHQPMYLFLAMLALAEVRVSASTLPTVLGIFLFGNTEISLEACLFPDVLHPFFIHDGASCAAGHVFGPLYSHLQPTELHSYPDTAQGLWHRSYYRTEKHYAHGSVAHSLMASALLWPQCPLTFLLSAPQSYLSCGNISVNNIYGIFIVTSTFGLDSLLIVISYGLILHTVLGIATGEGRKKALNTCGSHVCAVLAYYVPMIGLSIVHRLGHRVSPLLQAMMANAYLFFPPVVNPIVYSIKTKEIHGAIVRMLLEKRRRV
Method in brief: as §1

[3] = biological target: T3, OR51L1 (Homo sapiens) (UniProt Q8NGJ5)
T3 sequence (whole entry): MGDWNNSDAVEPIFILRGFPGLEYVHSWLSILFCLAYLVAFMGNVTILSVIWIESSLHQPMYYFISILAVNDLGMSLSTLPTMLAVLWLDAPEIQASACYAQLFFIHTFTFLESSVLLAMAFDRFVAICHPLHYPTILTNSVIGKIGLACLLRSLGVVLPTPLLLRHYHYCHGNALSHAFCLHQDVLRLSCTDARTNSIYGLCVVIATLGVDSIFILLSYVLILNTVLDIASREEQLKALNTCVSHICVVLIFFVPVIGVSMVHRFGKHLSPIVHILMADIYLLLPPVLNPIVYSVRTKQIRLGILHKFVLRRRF
Method in brief: as §1

[4] = biological target: T4, OR51M1 (Homo sapiens) (UniProt Q9H341)
T4 sequence (whole entry): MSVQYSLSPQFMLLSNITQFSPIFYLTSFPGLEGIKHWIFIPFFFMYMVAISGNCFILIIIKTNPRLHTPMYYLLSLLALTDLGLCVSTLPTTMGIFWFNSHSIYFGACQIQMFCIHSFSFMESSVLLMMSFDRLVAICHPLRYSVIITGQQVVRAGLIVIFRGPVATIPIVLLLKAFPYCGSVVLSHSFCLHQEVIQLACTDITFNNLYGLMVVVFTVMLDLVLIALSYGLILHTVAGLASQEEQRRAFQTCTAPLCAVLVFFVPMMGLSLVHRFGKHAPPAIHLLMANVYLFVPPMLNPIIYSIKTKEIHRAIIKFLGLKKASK
Method in brief: as §1

[5] = biological target: T5, OR51Q1 (Homo sapiens) (UniProt Q8NH59)
T5 sequence (whole entry): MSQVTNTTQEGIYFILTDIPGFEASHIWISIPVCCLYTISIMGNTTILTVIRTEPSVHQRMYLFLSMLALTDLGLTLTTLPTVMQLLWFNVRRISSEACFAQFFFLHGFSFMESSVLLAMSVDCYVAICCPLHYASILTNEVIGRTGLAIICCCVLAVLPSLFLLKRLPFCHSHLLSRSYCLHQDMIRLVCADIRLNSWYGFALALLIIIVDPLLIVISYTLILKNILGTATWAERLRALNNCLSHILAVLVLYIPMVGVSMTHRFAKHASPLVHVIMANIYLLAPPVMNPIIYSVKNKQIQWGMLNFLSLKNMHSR
Method in brief: as §1

[6] = biological target: T6, OR51S1 (Homo sapiens) (UniProt Q8NGJ8)
T6 sequence (whole entry): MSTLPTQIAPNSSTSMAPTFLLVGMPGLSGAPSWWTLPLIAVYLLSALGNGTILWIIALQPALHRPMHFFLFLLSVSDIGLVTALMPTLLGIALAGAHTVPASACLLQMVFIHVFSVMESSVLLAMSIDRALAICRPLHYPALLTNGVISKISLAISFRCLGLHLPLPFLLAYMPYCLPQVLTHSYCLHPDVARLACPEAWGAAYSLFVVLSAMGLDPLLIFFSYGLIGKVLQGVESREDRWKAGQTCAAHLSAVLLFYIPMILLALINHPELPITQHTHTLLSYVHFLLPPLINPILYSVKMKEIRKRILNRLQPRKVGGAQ
Method in brief: as §1

[7] = biological target: T7, OR51T1 (Homo sapiens) (UniProt Q8NGJ9)
T7 sequence (whole entry): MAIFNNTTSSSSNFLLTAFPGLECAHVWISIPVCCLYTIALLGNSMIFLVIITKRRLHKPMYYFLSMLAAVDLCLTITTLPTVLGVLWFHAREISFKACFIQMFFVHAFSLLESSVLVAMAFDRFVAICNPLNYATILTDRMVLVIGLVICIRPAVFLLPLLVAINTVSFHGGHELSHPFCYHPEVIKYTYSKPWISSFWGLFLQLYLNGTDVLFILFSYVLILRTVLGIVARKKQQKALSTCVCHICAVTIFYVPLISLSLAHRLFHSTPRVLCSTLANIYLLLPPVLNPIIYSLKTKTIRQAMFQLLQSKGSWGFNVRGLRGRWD
Method in brief: as §1

[8] = biological target: T8, OR51V1 (Homo sapiens) (UniProt Q9H2C8)
T8 sequence (whole entry): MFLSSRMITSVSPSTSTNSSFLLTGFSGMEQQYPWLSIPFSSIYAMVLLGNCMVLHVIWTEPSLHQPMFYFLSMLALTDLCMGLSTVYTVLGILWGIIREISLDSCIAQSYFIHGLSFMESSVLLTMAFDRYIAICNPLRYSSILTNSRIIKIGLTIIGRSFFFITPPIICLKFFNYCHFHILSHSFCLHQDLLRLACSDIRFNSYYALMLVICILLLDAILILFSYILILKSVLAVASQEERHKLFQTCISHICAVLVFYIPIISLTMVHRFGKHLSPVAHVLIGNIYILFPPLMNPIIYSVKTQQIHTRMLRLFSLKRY
Method in brief: as §1

[9] = biological target: T9, OR52A1 (Homo sapiens) (UniProt Q9UKL2)
T9 sequence (whole entry): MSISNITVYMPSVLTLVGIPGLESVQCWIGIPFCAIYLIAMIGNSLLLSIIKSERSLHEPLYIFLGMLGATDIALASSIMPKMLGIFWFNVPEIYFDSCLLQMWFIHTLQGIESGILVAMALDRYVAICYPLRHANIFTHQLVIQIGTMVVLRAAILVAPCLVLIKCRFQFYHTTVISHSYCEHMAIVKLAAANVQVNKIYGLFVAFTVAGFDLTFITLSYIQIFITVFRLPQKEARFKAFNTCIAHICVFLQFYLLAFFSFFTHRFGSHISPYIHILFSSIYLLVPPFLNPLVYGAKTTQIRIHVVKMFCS
Method in brief: as §1

[10] = biological target: T10, OR52A4P (Homo sapiens) (UniProt A6NMU1)
T10 sequence (whole entry): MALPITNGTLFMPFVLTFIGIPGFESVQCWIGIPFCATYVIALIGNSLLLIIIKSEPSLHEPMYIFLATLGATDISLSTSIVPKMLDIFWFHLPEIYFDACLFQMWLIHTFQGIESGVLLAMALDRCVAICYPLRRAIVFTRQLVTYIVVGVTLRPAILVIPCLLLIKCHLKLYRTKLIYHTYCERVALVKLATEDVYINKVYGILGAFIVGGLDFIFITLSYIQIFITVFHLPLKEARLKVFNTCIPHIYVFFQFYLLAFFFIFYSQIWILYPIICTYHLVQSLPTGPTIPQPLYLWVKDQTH
Method in brief: as §1

[11] = biological target: T11, OR52A5 (Homo sapiens) (UniProt Q9H2C5)
T11 sequence (whole entry): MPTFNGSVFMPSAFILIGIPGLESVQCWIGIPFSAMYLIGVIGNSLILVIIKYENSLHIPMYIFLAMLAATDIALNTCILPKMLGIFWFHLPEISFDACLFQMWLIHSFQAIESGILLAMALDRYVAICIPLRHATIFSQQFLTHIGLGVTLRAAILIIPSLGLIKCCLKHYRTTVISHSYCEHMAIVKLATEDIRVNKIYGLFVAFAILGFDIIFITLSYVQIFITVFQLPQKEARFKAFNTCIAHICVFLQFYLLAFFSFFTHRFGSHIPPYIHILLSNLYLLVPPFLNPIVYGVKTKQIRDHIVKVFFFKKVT
Method in brief: as §1

[12] = biological target: T12, OR52B2 (Homo sapiens) (UniProt Q96RD2)
T12 sequence (whole entry): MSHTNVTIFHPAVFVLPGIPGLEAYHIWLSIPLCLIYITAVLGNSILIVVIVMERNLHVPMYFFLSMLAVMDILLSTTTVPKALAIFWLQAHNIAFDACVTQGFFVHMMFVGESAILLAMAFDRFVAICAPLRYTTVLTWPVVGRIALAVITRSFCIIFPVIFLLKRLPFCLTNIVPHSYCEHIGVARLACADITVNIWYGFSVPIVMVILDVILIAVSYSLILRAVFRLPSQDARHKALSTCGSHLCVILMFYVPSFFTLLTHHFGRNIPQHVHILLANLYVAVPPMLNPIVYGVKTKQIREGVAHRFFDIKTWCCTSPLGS
Method in brief: as §1

[13] = biological target: T13, OR52B4 (Homo sapiens) (UniProt Q8NGK2)
T13 sequence (whole entry): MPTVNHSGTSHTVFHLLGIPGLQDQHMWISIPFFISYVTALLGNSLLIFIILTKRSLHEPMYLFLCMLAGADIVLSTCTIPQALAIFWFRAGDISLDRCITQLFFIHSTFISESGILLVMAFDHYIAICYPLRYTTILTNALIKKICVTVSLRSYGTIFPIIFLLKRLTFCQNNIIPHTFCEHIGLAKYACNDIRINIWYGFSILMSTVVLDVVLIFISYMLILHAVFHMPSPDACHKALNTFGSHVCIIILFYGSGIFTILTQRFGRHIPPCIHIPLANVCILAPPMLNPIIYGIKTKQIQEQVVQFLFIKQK
Method in brief: as §1

[14] = biological target: T14, OR52B6 (Homo sapiens) (UniProt Q8NGF0)
T14 sequence (whole entry): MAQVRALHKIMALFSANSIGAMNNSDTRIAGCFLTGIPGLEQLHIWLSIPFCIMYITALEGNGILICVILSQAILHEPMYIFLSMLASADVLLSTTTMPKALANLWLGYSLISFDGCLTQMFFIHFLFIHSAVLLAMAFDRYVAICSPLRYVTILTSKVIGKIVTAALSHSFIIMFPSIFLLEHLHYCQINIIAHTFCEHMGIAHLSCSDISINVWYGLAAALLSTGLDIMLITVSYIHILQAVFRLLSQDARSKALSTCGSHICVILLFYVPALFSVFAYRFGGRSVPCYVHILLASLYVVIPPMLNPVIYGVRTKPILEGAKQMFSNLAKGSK
Method in brief: as §1

[15] = biological target: T15, OR52D1 (Homo sapiens) (UniProt Q9H346)
T15 sequence (whole entry): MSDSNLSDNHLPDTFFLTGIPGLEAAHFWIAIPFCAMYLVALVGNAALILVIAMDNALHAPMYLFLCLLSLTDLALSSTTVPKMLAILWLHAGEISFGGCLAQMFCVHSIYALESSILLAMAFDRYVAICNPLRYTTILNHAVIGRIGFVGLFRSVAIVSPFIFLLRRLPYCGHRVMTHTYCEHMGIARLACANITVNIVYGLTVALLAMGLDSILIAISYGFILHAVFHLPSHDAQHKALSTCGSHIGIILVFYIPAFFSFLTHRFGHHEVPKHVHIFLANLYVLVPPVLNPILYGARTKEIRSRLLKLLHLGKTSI
Method in brief: as §1

[16] = biological target: OR52E2 (Homo sapiens) (UniProt Q8NGJ4)
Method in brief: as §1

[17] = biological target: OR52E4 (Homo sapiens) (UniProt Q8NGH9)
Method in brief: as §1

[18] = biological target: OR52E5 (Homo sapiens) (UniProt Q8NH55)
Method in brief: as §1

[19] = biological target: OR52E6 (Homo sapiens) (UniProt Q96RD3)
Method in brief: as §1

[20] = biological target: OR52E1 (Homo sapiens) (UniProt Q8NGJ3)
Method in brief: as §1

Measured: odorant receptor agonist call;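 also: active if original authors judged signal statistically different from baseline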

OR52E4 (Homo sapiens), sequence (Q8NGH9 whole entry): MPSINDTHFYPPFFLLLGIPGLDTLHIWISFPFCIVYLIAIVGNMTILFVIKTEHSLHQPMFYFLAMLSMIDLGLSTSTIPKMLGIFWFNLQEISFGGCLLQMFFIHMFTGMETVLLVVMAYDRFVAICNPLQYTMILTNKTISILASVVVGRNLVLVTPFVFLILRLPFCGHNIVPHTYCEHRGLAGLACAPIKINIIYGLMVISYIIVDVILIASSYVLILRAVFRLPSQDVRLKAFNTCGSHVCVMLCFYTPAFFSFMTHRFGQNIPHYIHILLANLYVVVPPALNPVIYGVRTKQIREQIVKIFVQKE
OR52E2 (Homo sapiens), sequence (Q8NGJ4 whole entry): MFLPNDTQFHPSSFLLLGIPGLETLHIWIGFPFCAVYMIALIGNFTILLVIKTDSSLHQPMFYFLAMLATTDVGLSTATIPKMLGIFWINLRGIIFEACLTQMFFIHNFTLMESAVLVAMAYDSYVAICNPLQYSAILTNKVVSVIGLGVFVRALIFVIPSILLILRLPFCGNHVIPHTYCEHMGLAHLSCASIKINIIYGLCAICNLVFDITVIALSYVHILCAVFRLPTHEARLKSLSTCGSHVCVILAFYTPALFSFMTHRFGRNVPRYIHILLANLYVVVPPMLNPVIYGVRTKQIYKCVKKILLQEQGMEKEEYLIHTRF
OR52E6 (Homo sapiens), sequence (Q96RD3 whole entry): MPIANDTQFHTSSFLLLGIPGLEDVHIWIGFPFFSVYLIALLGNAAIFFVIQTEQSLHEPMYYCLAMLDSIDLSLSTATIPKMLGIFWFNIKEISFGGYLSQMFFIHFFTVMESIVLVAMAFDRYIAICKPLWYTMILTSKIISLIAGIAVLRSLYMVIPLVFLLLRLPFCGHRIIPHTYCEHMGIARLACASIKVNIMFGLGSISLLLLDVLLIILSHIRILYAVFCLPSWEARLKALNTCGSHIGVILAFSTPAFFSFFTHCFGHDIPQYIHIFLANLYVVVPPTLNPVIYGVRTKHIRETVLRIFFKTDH
OR52E1 (Homo sapiens), sequence (Q8NGJ3 whole entry): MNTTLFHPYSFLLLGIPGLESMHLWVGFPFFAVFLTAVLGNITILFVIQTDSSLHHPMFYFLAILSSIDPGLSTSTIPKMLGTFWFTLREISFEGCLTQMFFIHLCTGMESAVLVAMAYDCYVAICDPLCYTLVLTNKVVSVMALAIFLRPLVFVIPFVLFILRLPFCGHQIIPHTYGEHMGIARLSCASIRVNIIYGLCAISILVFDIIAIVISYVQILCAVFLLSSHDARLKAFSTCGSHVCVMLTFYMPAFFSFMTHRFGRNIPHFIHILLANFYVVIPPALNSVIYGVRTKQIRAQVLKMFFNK
OR52E5 (Homo sapiens), sequence (Q8NH55 whole entry): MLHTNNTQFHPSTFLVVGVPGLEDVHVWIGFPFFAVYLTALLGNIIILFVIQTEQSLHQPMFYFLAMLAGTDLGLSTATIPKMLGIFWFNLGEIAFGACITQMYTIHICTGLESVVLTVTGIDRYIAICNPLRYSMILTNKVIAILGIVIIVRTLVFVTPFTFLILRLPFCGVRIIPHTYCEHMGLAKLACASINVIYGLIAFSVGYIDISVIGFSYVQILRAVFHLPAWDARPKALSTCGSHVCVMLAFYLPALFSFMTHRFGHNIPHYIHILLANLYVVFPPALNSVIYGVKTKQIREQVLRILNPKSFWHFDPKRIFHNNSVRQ

CCC(S)C(C)CO (stereo unspecified)
not listed: [20]
inactive: all other assays above

CC(=O)Oc1ccccc1
inactive: [3]

CCCCCCCCCS
inactive: [3]

CCCCC(C)=O
inactive: [3]

CCCCC(=O)CC
inactive: [3]

CCC(C(=O)O)c1ccccc1 (stereo unspecified)
inactive: [3]

CC1=NC(C)C(C)S1 (stereo unspecified)
not listed: [7] | [10] | [18]
inactive: all other assays above

CCCCC(=O)O
inactive: [3]

CCCCCC(S)C(C)CO (stereo unspecified)
not listed: [20]
inactive: all other assays above

CC1=C(O)C(=O)C(C)O1 (stereo unspecified)
not listed: [7] | [10] | [18]
inactive: all other assays above

CCCC(=O)C(C)=O
inactive: [3]

CC(C)=CCCC(C)CCO (stereo unspecified)
inactive: [3]

CCCCCCCCS
inactive: [3]

Reference: the M2OR odorant receptor database
